NR2E3 ag-1 – NR2E3 (human) agonism; Q9Y5X4; GST-NR2E3/biotin-RetCOR TR-FRET, 1536-well; actives 0.12% (n = 320,000); inhibition of corepressor binding, % at 4.78 µM;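 active = percent inhibition above the cutoff of mean plus 3 SD of all tested compounds, set per screening campaign, cut at about 20% in these data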;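 note: 0% = DMSO wells and 100% = biotin wells as full block of FRET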
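Material: NR2E3–RetCOR corepressor complex / Incubation: Compound–protein incubation for 5 h at 4 °C / Dosing: compound at 4.8 µM, single dose / Detection: time-resolved FRET / Benchmarks: high control biotin, low control 0.6% DMSO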
NR2E3 ag-2 – human photoreceptor-specific nuclear receptor agonism; CHO-S Gal4-NCOR/VP16-NR2E3 two-hybrid, luciferase; inhibition of corepressor binding, % at 3.98 µM; actives 0.35% (n = 360,000); AID 602229;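 active = inhibition above the mean of all tested compounds plus 3 SD, cut at about 70% in these data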;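 note: 0% = DMSO with NR2E3 transfected cells and 100% = cells lacking NR2E3 construct; higher means lower luciferase signal from less NR2E3 corepressor binding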
PG9 Ab binder – small molecules binding HIV-1 gp120 antibody PG9 | TR-FRET gp120-PG9 antibody binding | inhibition, % at 6.7 µM | actives 0.43% (n = 360,000); in the data active = inhibition above about 8.5%
NR1D1 modulator – modulates human Rev-erb alpha binding to DNA | actives 0.79% (n = 370,000) | AID 1259318 | P20393 | Rev-erbα–FITC-DNA binding, fluorescence polarization, 90 min | activity, % at 10 µM;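 active = activity above about 14%, limit read from the data; passing the limit was not always enough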;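 note: 0% = DMSO wells with 35 nM protein and 100% = DMSO wells with 750 nM protein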
Target sequence (P20393 whole entry, looked up): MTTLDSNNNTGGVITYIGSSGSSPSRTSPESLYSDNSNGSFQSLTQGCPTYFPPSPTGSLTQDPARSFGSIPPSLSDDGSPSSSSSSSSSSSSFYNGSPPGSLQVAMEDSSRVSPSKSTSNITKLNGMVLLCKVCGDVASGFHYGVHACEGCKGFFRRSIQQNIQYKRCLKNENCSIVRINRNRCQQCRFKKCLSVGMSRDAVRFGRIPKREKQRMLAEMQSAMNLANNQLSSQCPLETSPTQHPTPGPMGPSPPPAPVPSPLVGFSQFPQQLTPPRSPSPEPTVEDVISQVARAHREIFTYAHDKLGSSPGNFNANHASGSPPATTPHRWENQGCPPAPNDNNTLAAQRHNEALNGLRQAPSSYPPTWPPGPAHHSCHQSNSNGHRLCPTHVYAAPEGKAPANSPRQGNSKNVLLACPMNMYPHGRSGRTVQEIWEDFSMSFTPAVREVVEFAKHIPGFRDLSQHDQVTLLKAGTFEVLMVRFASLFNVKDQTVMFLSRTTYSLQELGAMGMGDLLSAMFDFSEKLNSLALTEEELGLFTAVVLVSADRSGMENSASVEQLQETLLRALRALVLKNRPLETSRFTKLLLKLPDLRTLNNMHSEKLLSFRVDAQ
NR2E3 ag conf – confirmation of human NR2E3 agonists. shares compounds with NR2E3 ag-2. CHO-S mammalian two-hybrid NR2E3-NCOR, luciferase luminescence. inhibition, % at 3.98 µM. actives 51% (n = 2,300);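 active = average inhibition above a cutoff equal to the mean inhibition of all tested compounds plus one SD, cut at about 70% in these data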;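 note: 0% = DMSO in NR2E3 cells and 100% = DMSO in cells lacking NR2E3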
GAL4-VP16 luc – reduces GAL4-VP16 reporter signal in NR2E3 counterscreen; shares compounds with NR2E3 ag-2; CHO-S GAL4-VP16 luciferase reporter, luminescence; inhibition, % at 3.98 µM; actives 29% (n = 2,300);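 active = mean inhibition above a cutoff equal to the average over all tested compounds plus one standard deviation, cut at about 70% in these data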;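 note: luciferase from a UAS reporter driven by GAL4-VP16 transactivation; 0% = DMSO with VP16-transfected cells and 100% = DMSO with cells lacking VP16; higher means less reporter light so more repression of VP16 activity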
Active calls of the source: *; nt = no result given. This is a sample that favours compounds with a hit; in the whole collection about 1.5% have one here.

SMILES	NR2E3 ag-1	NR2E3 ag-2	PG9 Ab binder	NR1D1 modulator	NR2E3 ag conf	GAL4-VP16 luc
Cn1nc(C(C)(C)C)cc1C(=O)NCc1cc(F)cc2c1OCOC2	-1	78*	0	-2	95*	77*
CC(C)=CCC/C(C)=C/Cc1c(O)ccc(C(=O)/C=C/c2ccc(O)cc2)c1O	3	-29	-2	-3	nt	nt
Cc1ccc(NC(=O)CN(C)C(=O)COc2ccccc2-c2ccccc2)cc1	nt	1	0	5	nt	nt
COc1ccc(C)cc1NC(=O)c1nnn(Cc2cccc(C(F)(F)F)c2)c1N	0	63	-1	-3	85*	22
COC(=O)NC1(C(F)(F)F)C(=O)Nc2c1c(=O)n(C)c(=O)n2C (stereo not given)	2	-8	0	0	nt	nt
Cc1cc(C(=O)COC(=O)c2ccc3c(c2)OCO3)c(C)n1Cc1cccs1	3	90*	0	-5	77*	75*
COc1ccc(C(=O)NC2CCCc3c2cnn3-c2cccc(C)c2C)o1 (stereo not given)	2	65	-2	-4	32	30
CC(=O)c1c(O)cc(O)c(C(C)=O)c1O	3	80*	nt	nt	85*	34
CC(CCCC(C)(C)O)NC(=O)c1cc(COc2ccc3ncccc3c2)on1 (stereo not given)	0	62	0	1	88*	75*
O=S(=O)(Nc1cc(Cl)ccc1-n1cncn1)c1cc(Br)ccc1Br	0	92*	-1	2	99*	85*
Oc1ccc(O)c(C=NNC(=S)NC2CC3CC2C2C=CCC32)c1 (stereo not given)	nt	53	0	-1	-18	-34
CNC(=S)/N=C/NOCc1ccc(Cl)cc1Cl	-2	58	-4	1	82*	44
O=C(NC1CCC1)c1ccc(C#Cc2cccc(F)c2)cn1	nt	nt	nt	-1	nt	nt
COc1cc2ncnc(NCc3ccccc3C)c2cc1OC	2	-4	-1	-3	nt	nt
CC(C)(C)C(=O)NC(=S)Nc1ccc(F)cc1	1	-12	2	0	nt	nt
Cc1ccc(S(=O)(=O)N2CCN(c3ncnc4scc(-c5ccccc5)c34)CC2)cc1	nt	-32	-1	-4	nt	nt
c1ccc(CNc2nc(-c3ccccn3)nc3ccccc23)cc1	-3	95*	-1	3	99*	59
CC(CCC(C)C(C)(C)C)[C@@H]1CC[C@H]2C3C[C@H](OS(O)(=S)=S)[C@H]4C[C@H](OS(O)(=S)=S)[C@@H](OS(O)(=S)=S)C[C@]4(C)[C@H]3CC[C@]12C (stereo not given in full) (tested in a mixture with another compound)	nt	75*	nt	nt	nt	nt
Cc1ccc(NC(=O)c2ccc(Cn3cc([N+](=O)[O-])cn3)cc2)c(C)c1	1	-1	-1	0	nt	nt
COc1ccc2c(-c3ccccc3)cc(=S)[nH]c2c1	3	-18	1	-1	nt	nt
COCCCNC(=O)CNC(=O)c1nn(-c2ccc(OC)cc2OC)c(=O)c2ccccc12	1	1	-1	2	nt	nt
O=C(CSc1nnc(-c2cccs2)n1Cc1ccco1)Nc1ccc(OCc2ccccc2)cc1	nt	nt	nt	3	nt	nt
CCC(C)NC(=O)c1ccc2nc(Cc3ccc(OC)cc3)oc2c1 (stereo not given)	0	-19	-1	2	nt	nt
COC(CNC(=O)CSCc1nc(-c2ccc(SC)cc2)oc1C)OC	-3	69	2	-1	78*	49
Cc1ccc(Nc2nc3ccccc3n3nnnc23)cc1	1	-81	5	-1	nt	nt
SMILES	NR2E3 ag-1	NR2E3 ag-2	PG9 Ab binder	NR1D1 modulator	NR2E3 ag conf	GAL4-VP16 luc
COc1ccccc1Cc1c(-c2ccc(OC)c(OC)c2)nc2c(C)cc(Br)cn12	nt	-14	-2	6	nt	nt
CCOc1ccc(-n2nc3c(=O)[nH]nc(C)c3c2C)cc1	0	0	1	1	nt	nt
COC(=O)[C@@H]1N=C(c2ccc(OC)cc2)O[C@]12C(=O)N(Cc1cn(-c3ccccc3)nn1)c1cccc(Cl)c12	nt	nt	nt	5	nt	nt
Cc1c(NC(=O)C2CCCN(S(=O)(=O)c3cnc[nH]3)C2)c(=O)n(-c2ccccc2)n1C (stereo not given)	2	-9	-1	2	nt	nt
Cc1ccc(Cn2c(=N)n(CC(=O)c3ccccc3)c3ccccc32)cc1	-1	-2	0	-1	nt	nt
O=C(COc1ccc([N+](=O)[O-])cc1)N(Cc1ccccc1)Cc1ccccc1	-1	-12	0	3	nt	nt
CN(CCOC(=O)c1cc2ccccc2o1)C1CN(Cc2cn(Cc3ccccc3Cl)nn2)S(=O)(=O)C1 (stereo not given)	nt	nt	nt	-5	nt	nt
CCOC(=O)C1(Cc2ccccc2)CCN(Cc2ccc(C)cc2)CC1	nt	nt	nt	0	nt	nt
CS(=O)(=O)Nc1cc2occ(NC=O)c(=O)c2cc1Oc1ccccc1	nt	nt	nt	-2	nt	nt
Cn1c(SCCN2CCCC2)nnc1C1CCN(S(=O)(=O)c2ccc(F)cc2)CC1	1	-6	0	-4	nt	nt
Nc1nc(F)nc2c1ncn2[C@@H]1O[C@H](CO)[C@@H](O)[C@H]1O	3	103*	0	-1	100*	99*
COC(=O)c1c(NC(=O)CN2CCN(c3ncccn3)CC2)sc(C(N)=O)c1C	-2	-1	0	3	nt	nt
CSc1cccc(NS(=O)(=O)c2ccc3c(c2)CCN3C(C)=O)c1	0	72*	0	0	85*	77*
COC(=O)[C@]12C[C@H](CC(=O)NCc3cccs3)C(=O)N(CCc3ccc(OC)c(OC)c3)C1=C[C@H](COCc1ccccc1)O[C@@H]2C	nt	nt	nt	3	nt	nt
O=S(=O)(NN1CCOCC1)c1ccc(Cl)s1	3	2	1	-1	nt	nt
O=C(NCc1ccccc1)N1CCN(c2ccc(Cl)c(Cl)c2)CC1	-1	77*	0	-1	93*	76*
Cc1ccc([C@@H]2CC=C(C(=O)O)[C@H](c3ccc(Br)cc3)N2S(=O)(=O)c2ccc(C)cc2)cc1	nt	64	0	-2	25	4
CC(C)CNc1cccc2c1S(=O)(=O)N(Cc1cn(Cc3cccc(C(F)(F)F)c3)nn1)Cc1ccccc1O2	nt	nt	nt	3	nt	nt
COc1cccc(CNC(=O)[C@@H]2CCCN2C(=O)[C@H]2CCCCN2C(=O)c2cccc3ccccc23)c1	nt	86*	nt	nt	81*	63
COc1ccc2oc(C(=O)Nc3cccc(S(=O)(=O)N4CCOCC4)c3)c(C)c2c1	nt	-21	0	6	nt	nt
CCCc1nc2sc3c(=O)[nH]cnc3c2c2c1CCCC2	-2	nt	2	19	nt	nt
